This is an account of results in ChEMBL document CHEMBL1124954, “Atrial natriuretic peptide receptor modulators: effects of disubstituted quinazolines on receptor binding and in vitro biological activity” (J Med Chem, 1990).

Experiment [1] is described as follows: In vitro binding affinity towards atrionatriuretic peptide receptor (ANP) using [125I]rANP as radioligand in bovine adrenal zonal glomerulosa membranes.
Experiment [2] is filed under the species Rattus norvegicus. Briefly: ACTH-stimulated aldosterone synthesis was determined in rat adrenal glomerulosa cell suspension (control = 8.5+/-0.9). The experiment is classed as functional.
Experiment [3] is filed under the species Rattus norvegicus. Briefly: Inhibition of aldosterone synthesis was determined in rat adrenal glomerulosa per 2 hours at 3 uM concentration, in the absence of rANP (control = 1+/-0.1). It is filed as functional.
For experiment [4], the species on record is Rattus norvegicus. The experiment in a line: Concentration for rANP inhibition of aldosterone synthesis was determined in rat adrenal glomerulosa. It is filed as functional. The procedure, abridged:
(§1)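 Collagenase-dispersed male Sprague-Dawley rat adrenal glomerulosa cells were used at about 30,000 cells/mL in M199 with KCl 3.5 mM and BSA 2 mg/mL. They were incubated 2 h at 37 °C with ACTH 1 nM and rANP 10⁻¹⁰–10⁻⁸ M, plus compound or water vehicle. Aldosterone was measured by RIA. The EC50 came from a four-parameter logistic fit, compared by Student's t test, 10 experiments.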

The nature of experiment [5]: Percent increase in [125I]rANP binding at 20 uM concentration in bovine zona glomerulosa membranes. The experiment is classed as cell membranes.
Experiment [6] in a line: In vitro binding affinity towards Atrionatriuretic peptide receptor (ANP) using [125I]rANP as radioligand in bovine adrenal zonal glomerulosa membranes.
Experiment [7] is described as follows: In vitro binding affinity towards atrionatriuretic peptide receptor (ANP) using [125I]rANP as radioligand in bovine adrenal zonal glomerulosa membranes; Not active at 20 uM.
The species named for experiment [8] is Rattus norvegicus. Briefly: Inhibition of ACTH (1 nM)-stimulated aldosterone synthesis was determined in rat adrenal glomerulosa (control = 17.4+/-2.5). The experiment is classed as functional.
The species named for experiment [9] is Rattus norvegicus. The experiment in a line: Inhibition of aldosterone synthesis was determined in rat adrenal glomerulosa per 2 hours at 10 uM concentration, in the absence of rANP (control = 1.8+/-0.5). It is filed as functional.
The species named for experiment [10] is Rattus norvegicus. The experiment in a line: Concentration for rANP inhibition of aldosterone synthesis was determined n rat adrenal glomerulosa. It is filed as functional. The procedure, abridged:
as §1

Calls of active or inactive are those of the source. The rule behind the calls is not given here.

Compound `CN(CCCN=C(N)N)c1nc(N2CCCC2)c2ccccc2n1` displayed an SC50 in experiment [1] of 1.5 µM.

Turning to `CC/N=C(/N)NCCNc1nc(N(CC)CC)nc2ccccc12`, the SC50 in experiment [1] is 7.4 µM.

The term EC50 denotes the midpoint of the concentration-response curve. Higher therefore signals a less potent agent. `CCN(CC)c1nc(NCCCN=C(N)N)c2ccccc2n1` registered an SC50 in experiment [1] of 1.8 µM. Moreover, the Concentration in the experiment listed under Rattus norvegicus [2] was 7.7 ng/mL; in the experiment listed under Rattus norvegicus [3], 0.9 ng/mL. In the experiment listed under Rattus norvegicus [4], the EC50 is 0.12 nM.

`CC/N=C(/NC#N)NCCNc1nc(N(CC)CC)nc2ccccc12` had an Increase in experiment [5] of 12%.

`O=C(c1ccco1)N1CCN(c2nc(N3CCCC3)c3ccccc3n2)CC1` registered an SC50 in experiment [1] of 7 µM.

In [1], `CCN(CC)c1nc(NCCCCN=C(N)N)c2ccccc2n1` registered an SC50 of 2.2 µM.

`COc1cc2nc(N3CCN(C(=O)c4ccco4)CC3)nc(N)c2cc1OC` displayed an SC50 in experiment [6] of 25 µM.

Turning to `CCN(CC)c1nc(NCC/N=C(\N)NC)c2ccccc2n1`, the SC50 in experiment [1] turned out to be 4.5 µM.

`CCN(CC)c1nc(NCC/N=C(/NC)NC#N)c2ccccc2n1` showed an Increase in [5] of 25%.

With `CCN(CC)c1nc(NCCN=C(N)N)c2ccccc2n1`, in experiment [1], the SC50 came out at 2.4 µM.

On to `c1ccc2c(N3CCCC3)nc(N3CCNCC3)nc2c1`, for which the SC50 in [1] amounted to 4.2 µM.

Turning to `CCN(CC)c1nc(OC)c2ccccc2n1`, the SC50 entry in experiment [7] is “inactive”. Besides, the figures for the Concentration in the experiment listed under Rattus norvegicus [8] and in the experiment listed under Rattus norvegicus [9] were 17.8 ng/mL and 1.4 ng/mL, respectively. The EC50 in the experiment filed under Rattus norvegicus [10] is 0.18 nM.

Compound `CN(CCCNC(=O)c1ccco1)c1nc(N2CCCC2)c2ccccc2n1` yielded an SC50 in experiment [1] of 5.6 µM.
